This is a sample that favours compounds with a hit; in the whole collection about 2.1% have one here.
Statin myotox sup: suppressors of statin myotoxicity in C2C12 myotubes, primary screen, cell-based, single point, plate reader | C2C12 myotubes + simvastatin, ATP luminescence, 48 h; scaled: DMSO 0, geranylgeraniol control 100 | rescue of ATP level, % at 7.49 µM | hit rate 0.78% among 330,000;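 active = mean ATP rescue above about 67%, or every replicate alone reaching that limit, limit read from the data, passing the limit was not always enough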;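 note: myotubes were challenged with 10 µM simvastatin during compound exposure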
ARFGAP1 inh: inhibitors of rat ARFGAP1 GAP activity, primary screen, biochemical, fluorescence polarization, GDP tracer | inhibition, % at 16.5 µM | hit rate 0.26% among 360,000 | ADP-ribosylation factor GTPase-activating protein 1 (Rattus norvegicus), Q62848 | Arfgap1-stimulated ARF1 GTP hydrolysis, GDP FP detection;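 active = inhibition above a per-plate limit, mean inhibition of low control wells plus 3 SD, cut at about 25% in these data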
Target sequence (Q62848 1-136 limits assumed): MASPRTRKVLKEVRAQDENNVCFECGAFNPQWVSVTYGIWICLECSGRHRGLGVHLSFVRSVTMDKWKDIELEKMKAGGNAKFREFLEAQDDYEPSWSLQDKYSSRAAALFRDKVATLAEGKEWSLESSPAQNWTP
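Repeats: one replicate per compound; assay system: rat Arfgap1 catalytic domain, aa 1-136; times: enzyme reaction 120 min at 25 °C after 20 min preincubation; detection: FP of antibody-bound GDP Alexa 633 tracer, ex 620/em 688 nm; benchmarks: high control wells lacking Arfgap1, low control full reaction with DMSO; reagent: human ARF1(Δ1-17)-GTP substrate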
ASAP1 inh: inhibitors of human ASAP1 ArfGAP activity, primary screen, biochemical, fluorescence polarization | ASAP1-stimulated ARF1 GTP hydrolysis, GDP FP detection | inhibition, % at 16.5 µM | hit rate 0.19% among 360,000; in the data active = inhibition above about 25%
Target sequence (Q9ULH1 325-724 limits assumed): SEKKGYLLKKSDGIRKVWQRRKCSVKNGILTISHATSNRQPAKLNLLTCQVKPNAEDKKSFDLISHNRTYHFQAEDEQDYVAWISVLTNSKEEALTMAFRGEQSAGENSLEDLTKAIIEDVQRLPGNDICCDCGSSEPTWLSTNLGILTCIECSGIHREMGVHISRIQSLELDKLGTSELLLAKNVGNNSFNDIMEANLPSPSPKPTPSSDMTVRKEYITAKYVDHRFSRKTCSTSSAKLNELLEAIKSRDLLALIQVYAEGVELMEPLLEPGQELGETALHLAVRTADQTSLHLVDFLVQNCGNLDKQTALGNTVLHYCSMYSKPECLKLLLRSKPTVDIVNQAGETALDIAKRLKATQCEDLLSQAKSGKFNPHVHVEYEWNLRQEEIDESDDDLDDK
A3A deaminase: APOBEC3A ssDNA deaminase inhibitors, primary screen, selectivity assay for APOBEC3G inhibitor project, biochemical, FAM/TAMRA oligo cleavage fluorescence | hit rate 0.41% among 330,000 | DNA dC->dU-editing enzyme APOBEC-3A (Homo sapiens), P31941 | inhibition, % at 20 µM | AID 493011, 2011 | recombinant A3A, FAM/TAMRA ssDNA deamination fluorescence;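 active = at least 40% inhibition at 20 µM here, with at most 30% in a related deaminase screen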
Target sequence (P31941 whole entry, looked up): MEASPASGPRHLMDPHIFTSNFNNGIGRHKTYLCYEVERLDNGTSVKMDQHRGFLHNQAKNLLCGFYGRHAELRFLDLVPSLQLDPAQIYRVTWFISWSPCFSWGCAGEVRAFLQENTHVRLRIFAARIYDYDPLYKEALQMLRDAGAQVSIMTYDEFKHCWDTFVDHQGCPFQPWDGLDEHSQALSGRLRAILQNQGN
APOBEC3G inh: APOBEC3G DNA deaminase inhibitors, primary screen, biochemical, fluorescence, single-stranded DNA substrate, uHTS | DNA dC->dU-editing enzyme APOBEC-3G (Homo sapiens), Q9HC16 | recombinant A3G, ssDNA deamination FAM/TAMRA fluorescence | inhibition, % at 20 µM | hit rate 0.28% among 330,000 | AID 493012, 2011;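 active = inhibition of at least 40% at 20 µM, with no more than 30% in the related APOBEC3A deaminase screen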
SUMO Mot1 rescue: yeast Mot1-301 growth rescue at high temperature, primary screen, SUMOylation pathway inhibitor project, S. cerevisiae, ATP luminescence, 38.5C; S. cerevisiae Mot1-301 growth rescue; percent above DMSO median, 100 means doubled; growth rescue, % at 18.8 µM; hit rate 1% among 320,000; AID 2716, 2010;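 active = every valid replicate shows activation above 250% relative to neutral control wells; inactive = the rest, any valid replicate at or below 250%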
Mot1 SUMO dose: growth restoration of Mot1-301 yeast on galactose, dose response, SUMO pathway inhibitor project, whole organism, S. cerevisiae, ATP luminescence, cherry-picked samples; shares compounds with SUMO Mot1 rescue; S. cerevisiae Mot1-301 galactose growth, 24 h; -100 = growth of slx-deleted rescue strain; growth activity, percent, % at 42 µM; 2,300 tested, under 10 active;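 active = Signal drops as the depositor expects, and the fitted half-maximal dose is no more than ten times the top valid tested dose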;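 note: more negative values mean stronger growth rescue toward the control strain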
APOBEC3A confirm: APOBEC3A deaminase inhibitors, retest, confirmation, selectivity assay for APOBEC3G inhibitor project, biochemical, single concentration, fluorescence readout. recombinant A3A, ssDNA deaminase UDG fluorescence assay. inhibition, % at 20 µM. shares compounds with A3A deaminase. hit rate 63% among 1,400. AID 493151, 2011;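 active = inhibition reaching a set limit, 80% of the first screen's cutoff, at 20 µM in any replicate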
UDG A3A counter: E. coli UDG inhibitors, confirmation, counter-screen for APOBEC3A inhibitor project, biochemical, single concentration, fluorescence, FAM/TAMRA oligo | inhibition, % at 20 µM | shares compounds with A3A deaminase | UDG counterscreen, FAM/TAMRA uracil oligo fluorescence | AID 504714, 2011 | 1,000 tested, under 10 active; call rule not given here
ASAP1 GAP conf: ASAP1 GAP activity inhibitors, confirmation, biochemical, fluorescence polarization, human, triplicate. shares compounds with ASAP1 inh. ASAP1-stimulated Arf1 GTPase, GDP fluorescence polarization. inhibition, % at 16.5 µM. hit rate 37% among 620;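 active = mean inhibition over triplicates exceeds the hit threshold derived for the earlier primary screening run, cut at about 25% in these data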
ARFGAP1 confirm: ARFGAP1 inhibitor hit confirmation, biochemical, fluorescence polarization, triplicate; shares compounds with ARFGAP1 inh; hit rate 30% among 890; AID 651608, 2012; ARFGAP1-stimulated ARF1 GTP hydrolysis, GDP tracer FP; inhibition, % at 16.5 µM;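 active = average inhibition over triplicates above the hit cutoff set in the earlier primary screen, cut at about 25% in these data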
Each line names hits and unclear results; the compound was inactive in the other large screens (follow-up assays come after a bar, where shown).

C[C@H](NC(=O)C[C@@H]1C=C[C@H](NC(=O)c2cccnc2)[C@@H](CO)O1)c1ccccc1	none (no result: ARFGAP1 inh, ASAP1 inh, A3A deaminase, APOBEC3G inh, SUMO Mot1 rescue)
Cc1nn(-c2ccccc2)c(N)c1N=Nc1cccc(S(=O)(=O)N2CCOCC2)c1	ARFGAP1 inh 29, SUMO Mot1 rescue 387 | Mot1 SUMO dose inactive | ARFGAP1 confirm inactive
O=C(CSc1nc2ccc(Nc3nc(N4CCOCC4)nc(N4CCOCC4)n3)cc2s1)N1CCOCC1	ASAP1 inh 25, SUMO Mot1 rescue 382 (no result: Statin myotox sup) | Mot1 SUMO dose inactive | ASAP1 GAP conf 45
CCCCC1(C)OC(=O)C(=Cc2ccc(-c3ccc(Cl)c(C(=O)O)c3)o2)C(=O)O1 (centres undefined)	A3A deaminase 55 (no result: Statin myotox sup) | APOBEC3A confirm 30 | UDG A3A counter inactive
COc1ccc(C(=S)N2CCN(c3ccccc3Cl)CC2)cc1OC	none
COc1ccc(/C=N/NC(=O)c2nc(-c3ccccc3)cc(-c3ccccc3)n2)cc1	none (no result: Statin myotox sup, SUMO Mot1 rescue)
CN(C)CCCNC(=O)C[C@H]1C=C[C@H](NS(=O)(=O)c2ccccc2)[C@@H](CO)O1	none (no result: ARFGAP1 inh, ASAP1 inh, A3A deaminase, APOBEC3G inh, SUMO Mot1 rescue)
Cc1ccc(SC(C)C(=O)NCc2ccncc2)cc1 (centres undefined)	A3A deaminase 50 | APOBEC3A confirm inactive
Cc1nn(C)c(Cl)c1C(=O)NCC(=O)O	none
O=C(N[C@@H]1CC[C@H](CCn2cc(C3(O)CCCC3)nn2)O[C@@H]1CO)C1CCCC1	none (no result: ARFGAP1 inh, ASAP1 inh, A3A deaminase, APOBEC3G inh, SUMO Mot1 rescue)
CN1[C@@H]2c3ccc(-c4ccc(F)cc4)c(=O)n3C[C@@H]2[C@@H](CO)[C@@H]1C(=O)NCCN1CCCCC1	none (no result: ARFGAP1 inh, ASAP1 inh, A3A deaminase, APOBEC3G inh, SUMO Mot1 rescue)
COc1ccc(CCNC(=O)C(C)Sc2ccc(C)cc2)cc1OC (centres undefined)	A3A deaminase 86 (no result: Statin myotox sup) | APOBEC3A confirm inactive | UDG A3A counter inactive
COc1ccc(C(=S)N2CCN(c3cccc(Cl)c3)CC2)c(OC)c1	none (no result: Statin myotox sup)
Cc1cc(=O)oc2c1c(C)nn2-c1nn[nH]n1	A3A deaminase 59 (no result: Statin myotox sup) | APOBEC3A confirm 72 | UDG A3A counter inactive
COc1ccc(C2CC(=O)c3cnc(NC(=O)c4ccccc4)nc3C2)c(OC)c1 (centres undefined)	none
O=C(Nc1ccc(F)cc1)N[C@H]1CC[C@H](CCNS(=O)(=O)c2ccccc2F)O[C@@H]1CO	none (no result: ARFGAP1 inh, ASAP1 inh, A3A deaminase, APOBEC3G inh, SUMO Mot1 rescue)
CN(CC(=O)Nc1c(Cl)cccc1Cl)C(=O)c1cccc(-n2cccc2)c1	A3A deaminase 71 | APOBEC3A confirm 53 | UDG A3A counter inactive
O=C(CN1CCOCC1)NCC[C@@H]1CC[C@H](NC(=O)Nc2ccc(Cl)cc2)[C@@H](CO)O1	none (no result: ARFGAP1 inh, ASAP1 inh, A3A deaminase, APOBEC3G inh, SUMO Mot1 rescue)
COc1ccc(CCCc2nnc(SCC(=O)Nc3ccc(OC)cc3)o2)cc1	A3A deaminase 45 | APOBEC3A confirm 71 | UDG A3A counter inactive
COC(=O)c1ccc(Cn2c(C)cc(C)[n+]2C)o1	A3A deaminase 52 (no result: Statin myotox sup) | APOBEC3A confirm 72 | UDG A3A counter inactive
CC1(C)c2ssc(=S)c2-c2ccccc2N1C(=O)c1ccco1	none
CCN1C(=NCc2ccc(OC)cc2)N[C@@H](c2ccccc2)[C@H](C(=O)OC)[C@H]1C	A3A deaminase 41 | APOBEC3A confirm 56 | UDG A3A counter inactive
CC1CCC(C(C)C)C(OCC(O)C[N+]2(C)CCCCC2)C1 (centres undefined)	A3A deaminase 78 | APOBEC3A confirm 74 | UDG A3A counter inactive
O=Nc1c(-c2cccc([N+](=O)[O-])c2)nc2ncccn12	ARFGAP1 inh 26, SUMO Mot1 rescue 556 (no result: Statin myotox sup) | Mot1 SUMO dose inactive | ARFGAP1 confirm inactive
NCC[C@@H]1CC[C@@H](NC(=O)C2CCCCC2)[C@H](CO)O1	none (no result: ARFGAP1 inh, ASAP1 inh, A3A deaminase, APOBEC3G inh, SUMO Mot1 rescue)
O=C1NC(Cc2c[nH]c3ccccc23)C(=O)N1Cc1ccc(CN2C(=O)NC(Cc3c[nH]c4ccccc34)C2=O)cc1 (centres undefined)	ASAP1 inh 29, SUMO Mot1 rescue 572 | Mot1 SUMO dose inactive | ASAP1 GAP conf inactive
Cc1cc(C)cc(NC(=O)c2ccc([N+](=O)[O-])o2)c1	none (no result: Statin myotox sup, SUMO Mot1 rescue)
CCOC(=O)CNC(=O)c1c(C)nn(C)c1Cl	ARFGAP1 inh 25, SUMO Mot1 rescue 669 (no result: Statin myotox sup) | Mot1 SUMO dose inactive | ARFGAP1 confirm inactive
O=C(CCC(=O)OCC(=O)c1ccc(C(F)(F)F)cc1)OCC(=O)c1ccc(C(F)(F)F)cc1	none (no result: Statin myotox sup)
Cc1cc(Cl)ccc1OCC(=O)N[C@@H](Cc1ccccc1)c1nc2ccccc2[nH]1	A3A deaminase 42 (no result: Statin myotox sup) | APOBEC3A confirm inactive
O=C1Nc2ccccc2SC1c1ccccc1 (centres undefined)	none (no result: A3A deaminase, APOBEC3G inh)
